# A selection: hits, their analogues and other compounds. The true share with any hit is near 3.6%.
# CSC inhib: blocks cancer stem cells | inhibition, % at 7.5 µM | cancer stem cell-like cells viability, luminescence | 300,000 compounds, 1.1% hits; in the data active means inhibition above about 75%; inconclusive means no clear call, values can overlap the other calls; tested in HMLE shEcad cells
# HIF activator: HIF pathway transcriptional activation; U2OS HRE-luciferase reporter, luminescence; normalized: DMSO 0%, desferrioxamine 100%; activation, % at 7.5 µM (by protocol); 300,000 compounds, 0.32% hits;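 active means mean activation of at least 10% of the iron chelator positive control signal, with at least half of replicates also reaching 10%; inconclusive means mean and replicate majority disagree about reaching 10%; inactive means mean and most replicates under 10%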
# Beta apoptosis: beta cell apoptosis inhibition | protection from apoptosis, % (no concentration beside the values) | AID 435005 | INS-1E cytokine-induced death, ATP luminescence, 48 h; percent of positive-control rescue, neutral wells zero | 300,000 compounds, 0.8% hits;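 active means Every replicate reaches about 75%, or at least half do and their mean reaches it too, limit read from the data; inconclusive means At least half of replicates reach the limit but their mean does not; inactive means Under half of replicates reach the limit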;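 further: 0% = cytokine-treated negative control wells and 100% = positive control rescue; higher means more ATP so stronger rescue from cytokine killing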
# T cruzi inh: blocks replication of Trypanosoma cruzi | inhibition, % (concentration not given with the values) | T. cruzi beta-gal in NIH3T3, luminescence, 90 h | 300,000 compounds, 1.4% hits;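 active means mean inhibition across valid replicates above about 55%, limit read from the data; inconclusive means mean below that limit but half or more replicates reach it; inactive means mean below it, under half of replicates reach it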;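 further: signal also drops with host cell toxicity which is not excluded here; 0% = plate median of DMSO wells and 100% = zero luminescence signal; higher percent means less beta-gal luminescence so fewer parasites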
#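 assay system = mouse NIH/3T3 fibroblasts infected with β-gal-expressing T. cruzi Tulahuen C4 | input = 5,000 NIH/3T3 host cells per well | buffer or medium = DMEM plus 2% FBS | timing = 3 h host attachment, then at least 90 h co-culture | measured by = GalScreen luminescence, 60 min | evaluation = luminescence reflecting intracellular parasite burden, expressed as percent inhibition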
# PfHsp90 yeast 2: growth inhibition of yeast expressing Plasmodium Hsp90. S. cerevisiae expressing PfHsp90, BacTiter-Glo ATP, 48 h; yeast lacking PDR1 and PDR3 efflux regulators. inhibition, % at 9.4 µM. 310,000 compounds, 0.32% hits;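 active means every replicate shows inhibition above about 80%, whatever the replicate mean, limit read from the data; inconclusive means mean inhibition reaches the set limit but some replicate falls short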;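 further: 0% = DMSO neutral controls and 100% = 20 µM radicicol positive controls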
# SKKanGAS inh: SKKanGAS growth inhibition; S. pyogenes SKKanGAS, kanamycin growth, BacTiter-Glo, 6 h; inhibition, % at 7.5 µM; 300,000 compounds, 1.3% hits;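 active means mean replicate score, as percent of positive control median, at least 50; inconclusive means mean below 50 but one replicate at or above 50; inactive means mean and every replicate below 50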;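 further: strain carries kanamycin resistance gene driven by streptokinase promoter and grows in 40 µg/ml kanamycin; loss of luminescence reflects streptokinase promoter inhibition or plain growth inhibition; 0% = median of DMSO wells and 100% = positive control at its reference dose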
# The depositor's hits bear a star; ? = inconclusive; . = no result shown.
SMILES,CSC inhib,HIF activator,Beta apoptosis,T cruzi inh,PfHsp90 yeast 2,SKKanGAS inh
Cc1ccc(OCC(=O)NNC(=S)NC(=O)c2ccc(Br)o2)c(C)c1,48,0,2,-8,-10,93*
CC(CCc1ccccc1)NC(=O)COC(=O)C1CCC(C(C)(C)C)CC1 (centres undefined),0,-1,3,2,-8,2
Cc1cc(Br)ccc1NC(=O)CN1C(=O)C2C3CC(c4ccccc4)C(C3)C2C1=O (centres undefined),22,-1,10,56*,-4,8
O=C(N/N=C/c1cc(Cl)c(O)c(Cl)c1)c1cc2c(ccc3ccccc32)o1,-4,0,.,15,95*,26
O=C(c1cccc(S(=O)(=O)Nc2ccccc2Cl)c1)N1CCN(c2ccccc2O)CC1,.,.,9,.,0,.
CCOC(=O)/C(N=Nc1ccc(F)cc1)=C(/O)c1ccc([N+](=O)[O-])cc1,16,14*,.,1,1,-2
CCn1c(C)c(C)c2cc(C(=O)NCCCN3CCCCC3C)ccc21 (centres undefined),-7,0,-3,13,-17,-5
CCCCn1c(N)c(N(CC)C(=O)c2cccs2)c(=O)[nH]c1=O,-14,.,-5,.,-2,.
COc1cc(C(=O)NC(=S)Nc2ccc(Cc3ccncc3)cc2)cc(OC)c1OC,27,-27,-2,14,-5,51*
COC(=O)c1c(NC(=O)c2ccc(C)c(S(=O)(=O)Nc3ccccc3C)c2)sc2c1CCCC2,75*,-1,-4,-41,-6,25
Clc1ccc(-c2c[n+](Cc3ccc(Br)cc3)c3n2CCCCC3)cc1,6,-1,48,52,-11,7
Cc1ccc(-c2nnc(SCC(=O)NC3CCS(=O)(=O)C3)nc2-c2ccc(C)cc2)cc1 (centres undefined),-11,0,2,22,-2,-6
CN1/C(=C\C(=S)Nc2ccccc2)C(C)(C)c2ccccc21,-2,1,120*,36,2,-11
COc1ccc(CCNC(=O)c2c[nH]c3ccc(F)cc3c2=O)cc1OC,3,0,4,-6,12,-9
CC(=O)OCC(=O)Nc1ccc([N+](=O)[O-])cc1Cl,-14,0,-6,-4,-1,-3
C[C@@H]1CN(c2c(F)c(F)c3c(=O)c(C(=O)O)cn(C4CC4)c3c2F)C[C@H](C)N1,.,1,.,3,-2,65*
Cn1nc(-c2ccc(Cl)cc2)c2cc(C(=O)NCCCN3CCOCC3)sc21,79*,.,12,-1,-1,-3

# From PubChem BioAssay
